Measurements taken from article PMC9059116 (Journal of Medicinal Chemistry, 2022).
Each block holds one compound with its values, some of them ahead of it.

Experiments:
Type in all cases: cell-based
[1] = system: eIF4E phosphorylation (MNK1/2 activity) in MDA-MB-231 cells; assay: western blot of eIF4E phosphorylation; conditions: for inhibition of eIF4E phosphorylation: MDA-MB-231 cells, 24 h, western blot
Method in brief: (§1)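 MDA-MB-231 cells were grown in DMEM with 10% heat-inactivated FBS and penicillin/streptomycin, seeded at 6000 cells/cm² 24 h before treatment. DMSO was kept below 0.5%, with DMSO as negative control. Immunoblotting used ECL detection, with β-actin (1:20 000) probed.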

[2] = system: MNK1 phosphorylation at T209/214 in MDA-MB-231 cells; assay: western blot of MNK1 phosphorylation at T209/214 in MDA-MB-231 cells; conditions: MDA-MB-231, 24 h
Method in brief: as §1

[3] = system: MDA-MB-231 cells; assay: crystal violet growth assay, MDA-MB-231; conditions: MDA-MB-231, 72 h, up to 200 nM
Method in brief: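 Cells kept in DMEM (4.5 g/L glucose) with 10% heat-inactivated FBS and penicillin/streptomycin at 37 °C, 5% CO2. Seeded at 6000 cells/cm², treated 24 h later for 72 h; DMSO kept below 0.5%, DMSO as negative control. Fixed 30 min in 4% formaldehyde, PBS washes, stained 15 min with 0.5% crystal violet, dye dissolved in 15% AcOH, OD 595 nm. Three independent experiments, standard deviation.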

[4] = target: MNK1-eIF4G interaction in HEK-293 cells (Homo sapiens, UniProt Q9BUB5); assay: immunoprecipitation of endogenous eIF4G, MNK1-eIF4G interaction in HEK-293 cells; conditions: HEK-293, 20 μM EB1 or 100 nM eFT508, UV irradiation and 40 min recovery
Method in brief: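 HEK-293 cells were treated 24 h with DMSO or inhibitor, then UV-irradiated (60 J/m²) and recovered 40 min at 37 °C. Anti-eIF4G was bound to protein A beads (4 h, 4 °C), then incubated overnight at 4 °C with about 2 mg precleared lysate. Beads were washed, boiled 5 min at 95 °C, and probed for MNK1 by immunoblot.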

Sequence of MNK1-eIF4G interaction in HEK-293 cells (Q9BUB5 1-424 isoform Q9BUB5-2): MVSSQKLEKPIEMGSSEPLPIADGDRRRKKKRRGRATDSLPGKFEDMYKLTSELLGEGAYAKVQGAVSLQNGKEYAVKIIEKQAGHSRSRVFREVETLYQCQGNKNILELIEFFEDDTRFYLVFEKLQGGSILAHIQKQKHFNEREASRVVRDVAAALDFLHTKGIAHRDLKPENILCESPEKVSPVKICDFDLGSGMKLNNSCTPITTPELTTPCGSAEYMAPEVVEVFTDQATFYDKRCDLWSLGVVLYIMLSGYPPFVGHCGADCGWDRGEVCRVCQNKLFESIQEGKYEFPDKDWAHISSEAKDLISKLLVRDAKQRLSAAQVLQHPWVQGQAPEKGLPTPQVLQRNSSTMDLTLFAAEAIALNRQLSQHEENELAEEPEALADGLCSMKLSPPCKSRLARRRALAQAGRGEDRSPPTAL

SMILES: Nc1n[nH]c2nc(-c3ccccc3)cc(-c3ccccc3)c12 [6b, 4,6-Diphenyl-1H-pyrazolo[3,4-b]pyridin-3-amine]
inhibition of eIF4E phosphorylation after UV stimulation ([1]; MDA-MB-231, pretreatment with inhibitor, UV irradiation, 40 min recovery): strongly inhibited eIF4E phosphorylation
inhibition of eIF4E phosphorylation [1]: clear inhibition of eIF4E phosphorylation
inhibition of eIF4E phosphorylation ([1]; listed as EB1): more potent than CGP5738 but less active than the eFT508

effect on interaction between MNK1 and eIF4G [4]: strongest interaction of eIF4G with MNK1
SMILES: Cc1cc(Nc2cc(N)ncn2)c(=O)n2c1C(=O)NC21CCCCC1 [eFT508 (3), eFT508]
effect on activating phosphorylation of MNK1 at T209/214 [2]: strongly induced phosphorylation of MNKs at T209/214
effect on cell growth [3]: not able to inhibit the growth
inhibition of eIF4E phosphorylation [1]: complete inhibition of eIF4E phosphorylation can be already observed at low nanomolar concentrations

SMILES: Nc1ncnc2[nH]nc(Nc3ccc(F)cc3)c12 [CGP57380 (2), CGP57380]
effect on activating phosphorylation of MNK1 at T209/214 [2]: strongly induced phosphorylation of MNKs at T209/214
